# Reference: ChEMBL document CHEMBL1158565, “Antagonism of 4-substituted 1,4-dihydropyridine-3,5-dicarboxylates toward voltage-dependent L-type Ca2+ channels Ca V 1.3 and Ca V 1.2” (Bioorg Med Chem, 2010)
# Tests used:
# [1] = target: T1, Voltage-dependent L-type calcium channel subunit alpha-1C (Oryctolagus cuniculus, UniProt P15381); experiment: Antagonist activity at rabbit Cav1.2 expressed in tsA201 cells assessed as inhibition of voltage pulse-induced calcium current at 200 nM by whole-cell patch-clamp recording
# [2] = target: Voltage-dependent L-type calcium channel subunit alpha-1D (Rattus norvegicus) (UniProt P27732); experiment: Antagonist activity at rat Cav1.3 expressed in HEK293 cells assessed as inhibition of voltage pulse-induced calcium current at 200 nM by whole-cell patch-clamp recording
# [3] = Selectivity ratio of antagonist activity at rat Cav1.3 to antagonist activity at rabbit Cav1.2 at 200 nM; type: functional
# Method in brief: (§1)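 Percent inhibition of Cav1.3 current was divided by that of Cav1.2 at the same concentration. Currents were from whole-cell patch clamp in transiently transfected tsA201 cells: Ba2+ bath, pH 7.4, steps from -60 mV, about 22 °C.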
# [4] = target: T1, Voltage-dependent L-type calcium channel subunit alpha-1C; experiment: Antagonist activity at rabbit Cav1.2 expressed in tsA201 cells assessed as inhibition of voltage pulse-induced calcium current at 1000 nM by whole-cell patch-clamp recording
# [5] = target: Voltage-dependent L-type calcium channel subunit alpha-1D (Rattus norvegicus) (UniProt P27732); experiment: Antagonist activity at rat Cav1.3 expressed in HEK293 cells assessed as inhibition of voltage pulse-induced calcium current at 200 nM by FLIPR calcium 4 assay; type: functional, cell-based; conditions: in the assay text read “by whole-cell patch-clamp recording” for “by FLIPR calcium 4 assay”
# Method in brief: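 Whole-cell patch clamp on tsA201 cells transiently cotransfected with rabbit Cav1.2 α1C or rat Cav1.3 α1D, Cavβ3 and Cavα2δ-1 (1:1:1) plus GFP. GFP cells were recorded after replating at 48 h. Bath (mM): 110 NaCl, 1 MgCl2, 10 BaCl2, 10 HEPES, 10 glucose, 20 CsCl, pH 7.4. Compound was diluted from DMSO stock and perfused. Pulses ran from -60 mV to +10 or 0 mV with tetrodotoxin at about 22 °C. Read-out was percent current inhibition.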
# [6] = Selectivity ratio of antagonist activity at rat Cav1.3 to antagonist activity at rabbit Cav1.2 at 100 nM; type: functional
# Method in brief: as §1
# [7] = target: Voltage-dependent L-type calcium channel subunit alpha-1D (Rattus norvegicus) (UniProt P27732); experiment: Antagonist activity at rat Cav1.3 expressed in HEK293 cells assessed as inhibition of voltage pulse-induced calcium current at 100 nM by whole-cell patch-clamp recording
# [8] = target: T1, Voltage-dependent L-type calcium channel subunit alpha-1C; experiment: Antagonist activity at rabbit Cav1.2 expressed in tsA201 cells assessed as inhibition of voltage pulse-induced calcium current at 100 nM by whole-cell patch-clamp recording
# [9] = target: T1, Voltage-dependent L-type calcium channel subunit alpha-1C; experiment: Antagonist activity at rabbit Cav1.2 expressed in HEK293 cells assessed as inhibition of voltage pulse-induced calcium current by FLIPR calcium 4 assay; type: functional, cell-based
# Method in brief: (§2)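 HEK293 lines stably expressing Cavβ3 and Cavα2δ-1 plus Cav1.2 α1C (rabbit) or Cav1.3 α1D (rat) were selected with zeocin/hygromycin. Calcium signals were read by FLIPR with Calcium 4 dye. IC50 came from 11-point dose-response curves. Signal percentage error (SD/mean) was 6.4% for Cav1.2 and 4.1% for Cav1.3 cells.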
# [10] = target: Voltage-dependent L-type calcium channel subunit alpha-1D (Rattus norvegicus, UniProt P27732); experiment: Antagonist activity at rat Cav1.3 expressed in HEK293 cells assessed as inhibition of voltage pulse-induced calcium current by FLIPR calcium 4 assay; type: functional, cell-based
# Method in brief: as §2
# Sequence of Voltage-dependent L-type calcium channel subunit alpha-1D (Rattus norvegicus) (P27732 whole entry, the tested form may be a part): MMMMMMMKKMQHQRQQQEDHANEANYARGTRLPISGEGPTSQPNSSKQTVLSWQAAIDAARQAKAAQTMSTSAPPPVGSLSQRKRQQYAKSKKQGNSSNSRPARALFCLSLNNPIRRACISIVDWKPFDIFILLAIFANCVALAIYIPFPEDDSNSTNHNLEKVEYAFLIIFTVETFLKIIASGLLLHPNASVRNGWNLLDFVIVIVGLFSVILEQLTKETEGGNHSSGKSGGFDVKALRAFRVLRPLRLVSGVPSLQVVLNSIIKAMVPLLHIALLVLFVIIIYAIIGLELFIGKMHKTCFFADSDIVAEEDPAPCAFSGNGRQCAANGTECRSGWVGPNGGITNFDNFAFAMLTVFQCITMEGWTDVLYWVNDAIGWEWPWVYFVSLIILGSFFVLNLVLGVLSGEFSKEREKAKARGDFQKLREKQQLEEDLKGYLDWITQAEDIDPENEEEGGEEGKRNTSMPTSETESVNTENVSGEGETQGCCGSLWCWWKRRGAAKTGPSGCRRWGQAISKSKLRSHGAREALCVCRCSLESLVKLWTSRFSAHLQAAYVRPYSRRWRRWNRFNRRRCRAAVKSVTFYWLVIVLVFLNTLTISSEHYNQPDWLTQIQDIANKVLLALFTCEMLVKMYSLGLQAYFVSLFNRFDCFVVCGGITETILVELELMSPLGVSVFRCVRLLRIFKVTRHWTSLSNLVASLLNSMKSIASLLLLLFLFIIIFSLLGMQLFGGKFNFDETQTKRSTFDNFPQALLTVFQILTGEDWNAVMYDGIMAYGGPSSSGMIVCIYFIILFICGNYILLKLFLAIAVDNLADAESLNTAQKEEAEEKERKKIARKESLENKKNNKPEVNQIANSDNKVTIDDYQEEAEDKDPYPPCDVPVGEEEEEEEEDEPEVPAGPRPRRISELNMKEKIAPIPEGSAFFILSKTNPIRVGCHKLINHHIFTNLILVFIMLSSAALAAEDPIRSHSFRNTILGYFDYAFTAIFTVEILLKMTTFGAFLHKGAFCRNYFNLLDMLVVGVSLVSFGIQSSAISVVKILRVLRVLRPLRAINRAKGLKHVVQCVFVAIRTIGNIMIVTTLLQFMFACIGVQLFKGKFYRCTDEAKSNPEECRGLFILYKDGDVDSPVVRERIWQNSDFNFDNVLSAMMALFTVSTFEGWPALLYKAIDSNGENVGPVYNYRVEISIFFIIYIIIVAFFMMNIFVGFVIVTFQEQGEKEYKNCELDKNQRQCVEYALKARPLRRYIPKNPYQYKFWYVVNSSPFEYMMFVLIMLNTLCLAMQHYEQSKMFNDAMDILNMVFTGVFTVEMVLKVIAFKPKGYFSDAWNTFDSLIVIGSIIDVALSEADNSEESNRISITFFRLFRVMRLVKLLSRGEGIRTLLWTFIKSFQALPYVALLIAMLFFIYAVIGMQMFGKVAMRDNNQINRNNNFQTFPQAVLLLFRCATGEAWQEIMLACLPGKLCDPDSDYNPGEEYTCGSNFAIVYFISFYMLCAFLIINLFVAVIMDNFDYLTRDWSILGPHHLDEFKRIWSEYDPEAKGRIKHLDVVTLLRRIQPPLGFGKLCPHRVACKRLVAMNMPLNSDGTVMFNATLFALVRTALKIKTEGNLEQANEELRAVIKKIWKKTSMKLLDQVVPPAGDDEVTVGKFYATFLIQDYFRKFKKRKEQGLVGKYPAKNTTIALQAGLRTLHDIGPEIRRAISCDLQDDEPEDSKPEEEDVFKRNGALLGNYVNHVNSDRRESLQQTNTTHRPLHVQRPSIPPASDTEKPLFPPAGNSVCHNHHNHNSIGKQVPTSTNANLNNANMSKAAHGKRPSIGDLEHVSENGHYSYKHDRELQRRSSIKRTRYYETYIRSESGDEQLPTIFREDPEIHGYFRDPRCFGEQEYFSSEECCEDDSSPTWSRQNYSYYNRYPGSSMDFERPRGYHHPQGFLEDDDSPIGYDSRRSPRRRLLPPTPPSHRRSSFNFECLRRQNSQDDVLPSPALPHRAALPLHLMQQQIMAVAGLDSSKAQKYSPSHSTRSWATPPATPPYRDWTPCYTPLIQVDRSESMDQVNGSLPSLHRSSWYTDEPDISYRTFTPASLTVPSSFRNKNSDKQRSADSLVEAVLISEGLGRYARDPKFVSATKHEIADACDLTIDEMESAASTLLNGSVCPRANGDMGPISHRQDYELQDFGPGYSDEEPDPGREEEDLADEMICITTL
# T1 sequence (P15381 whole entry): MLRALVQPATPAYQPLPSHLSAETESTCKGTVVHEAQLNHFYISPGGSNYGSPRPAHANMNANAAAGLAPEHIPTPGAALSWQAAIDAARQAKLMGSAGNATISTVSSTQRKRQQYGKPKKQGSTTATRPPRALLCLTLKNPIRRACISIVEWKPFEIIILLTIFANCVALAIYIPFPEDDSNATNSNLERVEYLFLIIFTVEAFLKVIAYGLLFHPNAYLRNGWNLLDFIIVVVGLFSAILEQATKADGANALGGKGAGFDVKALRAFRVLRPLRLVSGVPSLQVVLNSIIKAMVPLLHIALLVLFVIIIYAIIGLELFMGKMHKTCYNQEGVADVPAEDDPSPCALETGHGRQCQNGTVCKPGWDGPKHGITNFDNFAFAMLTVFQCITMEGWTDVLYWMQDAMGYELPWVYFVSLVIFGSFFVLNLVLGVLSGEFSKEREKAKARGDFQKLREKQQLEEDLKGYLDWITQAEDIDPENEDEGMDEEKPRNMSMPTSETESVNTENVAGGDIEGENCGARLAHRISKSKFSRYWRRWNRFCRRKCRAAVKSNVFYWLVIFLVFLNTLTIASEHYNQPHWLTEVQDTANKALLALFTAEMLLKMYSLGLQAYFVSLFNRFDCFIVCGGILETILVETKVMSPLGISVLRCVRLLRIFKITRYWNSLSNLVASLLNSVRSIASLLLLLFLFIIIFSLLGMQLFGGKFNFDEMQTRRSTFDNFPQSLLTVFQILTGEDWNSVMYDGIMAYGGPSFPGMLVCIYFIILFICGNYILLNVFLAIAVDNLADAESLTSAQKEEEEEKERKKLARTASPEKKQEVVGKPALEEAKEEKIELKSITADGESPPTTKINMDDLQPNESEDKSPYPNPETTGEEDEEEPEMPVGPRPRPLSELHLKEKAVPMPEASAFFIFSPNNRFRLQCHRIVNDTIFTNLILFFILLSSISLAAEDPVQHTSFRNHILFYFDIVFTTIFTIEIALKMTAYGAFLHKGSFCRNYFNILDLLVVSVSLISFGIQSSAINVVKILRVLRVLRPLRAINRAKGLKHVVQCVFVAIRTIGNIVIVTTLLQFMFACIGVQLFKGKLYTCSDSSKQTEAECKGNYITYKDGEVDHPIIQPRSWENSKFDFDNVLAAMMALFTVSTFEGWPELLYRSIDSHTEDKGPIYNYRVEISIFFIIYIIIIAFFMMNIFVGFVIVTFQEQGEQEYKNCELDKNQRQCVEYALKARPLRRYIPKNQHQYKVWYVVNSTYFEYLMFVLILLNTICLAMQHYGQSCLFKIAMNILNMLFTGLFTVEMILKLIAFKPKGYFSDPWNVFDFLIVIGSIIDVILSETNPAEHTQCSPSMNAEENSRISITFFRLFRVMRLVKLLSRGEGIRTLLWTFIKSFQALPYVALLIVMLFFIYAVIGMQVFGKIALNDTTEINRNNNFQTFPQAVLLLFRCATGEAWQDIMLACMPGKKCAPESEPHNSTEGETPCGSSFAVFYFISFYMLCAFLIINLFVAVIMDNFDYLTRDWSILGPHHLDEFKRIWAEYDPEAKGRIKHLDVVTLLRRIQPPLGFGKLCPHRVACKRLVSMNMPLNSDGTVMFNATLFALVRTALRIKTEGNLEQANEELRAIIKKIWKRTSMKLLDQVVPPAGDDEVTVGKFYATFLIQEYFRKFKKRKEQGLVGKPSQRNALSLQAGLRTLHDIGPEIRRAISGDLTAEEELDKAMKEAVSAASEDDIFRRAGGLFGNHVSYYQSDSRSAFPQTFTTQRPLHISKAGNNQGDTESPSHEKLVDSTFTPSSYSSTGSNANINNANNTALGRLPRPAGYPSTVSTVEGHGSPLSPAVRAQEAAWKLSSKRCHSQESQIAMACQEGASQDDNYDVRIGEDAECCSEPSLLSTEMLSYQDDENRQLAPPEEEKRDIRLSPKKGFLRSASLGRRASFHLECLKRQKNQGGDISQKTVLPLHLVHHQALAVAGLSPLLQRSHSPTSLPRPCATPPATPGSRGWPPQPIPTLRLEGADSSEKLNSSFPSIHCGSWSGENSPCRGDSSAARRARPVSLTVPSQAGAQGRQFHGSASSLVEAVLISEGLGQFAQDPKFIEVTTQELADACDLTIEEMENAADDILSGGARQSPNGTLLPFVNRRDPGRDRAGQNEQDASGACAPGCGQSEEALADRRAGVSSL
# Sequence of Voltage-dependent L-type calcium channel subunit alpha-1D (P27732 whole entry): as the sequence (P27732 whole entry, the tested form may be a part) above
Structure (SMILES),inhibition at 0.2 µM [1],Selectivity ratio [3],inhibition [5],further results
CCOC(=O)C1=C(C)N=C(C)/C(=C(/O)OCC)C1c1cccc(OC)c1 (stereo not drawn),69%,0.64,,inhibition [2]: 44%
CCOC(=O)C1=C(CC)NC(C)=C(C(=O)OC)C1c1ccc([N+](=O)[O-])cc1 (stereo not drawn),,,,inhibition at 1 µM [4]: 28%
CCOC(=O)C1=C(C(F)(F)F)NC(C(F)(F)F)=C(C(=O)OCC)C1c1cccc(C(F)(F)F)c1,61%,1.1,67%,
CCOC(=O)C1=C(C)NC(C)=C(C(=O)OCC)C1C(C)c1ccccc1 (stereo not drawn),,,,inhibition at 1 µM [4]: 28%
CCOC(=O)C1=C(C)N=C(C)/C(=C(/O)OCC)C1c1ccco1 (stereo not drawn),72%,0.67,,inhibition [2]: 48%
CC1=C(C(=O)OCC(C)C)C(c2cccc([N+](=O)[O-])c2)C(C(=O)OCC(C)C)=C(C)N1,52%,1.14,59%,
CCOC(=O)C1=C(C)NC(C)=C(C(=O)OCC)C1c1ccccc1,,,,Selectivity ratio [6]: 0.85; inhibition [7]: 41%; inhibition at 0.1 µM [8]: 48%
CCOC(=O)C1=C(C)NC(C)=C(C(=O)OCC)C1c1csc2ccccc12,80%,0.7,57%,
CCOC(=O)C1=C(C)N=C(C)/C(=C(/O)OCC)C1/C=C/c1ccccc1 (stereo not drawn),,,,inhibition at 1 µM [4]: 30%
CCOC(=O)C1=C(C(F)(F)F)NC(C(F)(F)F)=C(C(=O)OCC)C1c1cccc([N+](=O)[O-])c1,34%,1.11,38%,
CCOC(=O)C1=C(C)NC(CC)=C(C(=O)OCC)C1c1cccc([N+](=O)[O-])c1 (stereo not drawn),93%,0.95,88%,
CCOC(=O)C1=C(C)NC(C)=C(C(=O)OCC)C1c1ccccc1I,96%,0.99,95%,
CCOC(=O)C1=C(C)NC(C)=C(C(=O)OCC)C1c1ccoc1,56%,0.57,32%,
CCCC1=C(C(=O)OCC)C(c2cccc([N+](=O)[O-])c2)C(C(=O)OCC)=C(CCC)N1,,,,Selectivity ratio [6]: 1.07; inhibition [7]: 27%; inhibition at 0.1 µM [8]: 25%
CCOC(=O)C1=C(C)NC(C)=C(C(=O)OCC)C1c1cc(Br)cc(Br)c1,74%,0.98,72%,
CCOC(=O)C1=C(C)NC(C)=C(C(=O)OCC)C1c1ccc([N+](=O)[O-])cc1,,,,inhibition at 1 µM [4]: 48%
COC(=O)C1=C(C)NC(C)=C(C(=O)OC)C1c1ccccc1[N+](=O)[O-] [NIFEDIPINE],,,,Selectivity ratio [6]: 0.67; inhibition [7]: 46%; inhibition at 0.1 µM [8]: 69%
CCOC(=O)C1=C(C)NC(C)=C(C(=O)OCC)C1c1ccc2ccccc2c1,16%,0.75,12%,
COC(=O)C1=C(C)NC(C)=C(C(=O)OC(C)C)C1c1cccc([N+](=O)[O-])c1 (stereo not drawn),96%,0.93,89%,
CCOC(=O)C1=C(C)NC(C)=C(C(=O)OCC)C1c1cccc(Br)c1,,,,Selectivity ratio [6]: 0.98; inhibition [7]: 80%; inhibition at 0.1 µM [8]: 82%
CCOC(=O)C1=C(C)NC(C)=C(C(=O)OCC)C1c1ccc(OCc2ccc(Br)cc2)cc1,,,,inhibition at 1 µM [4]: 38%
COC(=O)C1=C(C)NC(C)=C(C(=O)OC(C)(C)C)C1c1cccc([N+](=O)[O-])c1 (stereo not drawn) [MEBUDIPINE],91%,0.93,85%,
CCCC1C(C(=O)OCC)=C(C)NC(C)=C1C(=O)OCC,42%,0.86,36%,
CCOC(=O)C1=C(C)NC(C)=C(C(=O)OCC)C1c1cc(C(F)(F)F)cc(C(F)(F)F)c1,38%,1,38%,

Structure (SMILES),inhibition at 0.2 µM [1],Selectivity ratio [3],inhibition [5],further results
CC1=C(C(=O)OC(C)(C)C)C(c2cccc([N+](=O)[O-])c2)C(C(=O)OC(C)(C)C)=C(C)N1,,,,Selectivity ratio [6]: 0.69; inhibition [7]: 22%; inhibition at 0.1 µM [8]: 32%
CCOC(=O)C1=C(C)N(C)C(C)=C(C(=O)OCC)C1c1cccc([N+](=O)[O-])c1,,,,inhibition at 1 µM [4]: 35%
CCOC(=O)C1=C(C)NC(C)=C(C(=O)OCC)C1c1ccccc1-c1ccccc1,73%,0.89,65%,
CCOC(=O)C1=C(C)NC(C)=C(C(=O)OC)C1c1ccc([N+](=O)[O-])cc1 (stereo not drawn),,,,inhibition at 1 µM [4]: 48%
CCOC(=O)C1=C(C)NC(C)=C(C(=O)OCC)C1c1ccc([N+](=O)[O-])o1,43%,0.95,,inhibition [2]: 41%
COC(=O)C1=C(C)NC(C)=C(C(=O)OCC(C)C)C1c1cccc([N+](=O)[O-])c1 (stereo not drawn),94%,0.96,90%,
CCOC(=O)C1=C(C)NC(C)=C(C(=O)OC)C1c1cccc([N+](=O)[O-])c1 (stereo not drawn) [NITRENDIPINE],,,,Selectivity ratio [6]: 0.55; inhibition [7]: 34%; inhibition at 0.1 µM [8]: 62%
CCOC(=O)C1=C(C)NC(C)=C(C(=O)OCC)C1c1cccc(C(F)(F)F)c1,85%,0.99,,inhibition [2]: 84%
CCOC(=O)C1=C(C)N=C(C)/C(=C(/O)OCC)C1c1cccs1 (stereo not drawn),65%,0.87,57%,
CCOC(=O)C1=C(C)NC(C)=C(C(=O)OCC)C1c1cccc(Cl)c1,,,,Selectivity ratio [6]: 1.02; inhibition [7]: 59%; inhibition at 0.1 µM [8]: 58%
CCOC(=O)C1=C(C)N=C(C)/C(=C(/O)OCC)C1c1ccncc1 (stereo not drawn),27%,0.56,15%,
CCOC(=O)C1=C(C)NC(C)=C(C(=O)OCC)C1c1cccc(F)c1,,,,Selectivity ratio [6]: 0.75; inhibition [7]: 48%; inhibition at 0.1 µM [8]: 64%
CC1=C(C(=O)OC(C)(C)C)C(c2ccc([N+](=O)[O-])cc2)C(C(=O)OC(C)(C)C)=C(C)N1,,,,inhibition at 1 µM [4]: 36%
CC1=C(C(=O)OC(C)C)C(c2cccc([N+](=O)[O-])c2)C(C(=O)OC(C)C)=C(C)N1,77%,0.86,66%,
CCOC(=O)C1=C(CC)NC(CC)=C(C(=O)OCC)C1c1cccc([N+](=O)[O-])c1,,,,Selectivity ratio [6]: 0.71; inhibition [7]: 37%; inhibition at 0.1 µM [8]: 52%
CCOC(=O)C1=C(C)NC(C)=C(C(=O)OCC)C1c1ccc(-c2cccs2)s1,,,,inhibition at 1 µM [4]: 35%
CCOC(=O)C1=C(C)NC(C)=C(C(=O)OCC)C1C1CCCCC1,26%,0.81,21%,
CCOC(=O)C1=C(CC)NC(C)=C(C(=O)OC)C1c1cccc([N+](=O)[O-])c1 (stereo not drawn),,,,Selectivity ratio [6]: 0.72; inhibition [7]: 55%; inhibition at 0.1 µM [8]: 76%
CCOC(=O)C1=C(C)NC(C)=C(C(=O)OCC)C1c1ccc(Cl)c([N+](=O)[O-])c1,86%,0.77,66%,
CCOC(=O)C1=C(C)NC(C)=C(C(=O)OCC)C1c1ccsc1,54%,0.93,50%,
CCOC(=O)C1=C(C)NC(C)=C(C(=O)OCC)C1c1cc([N+](=O)[O-])ccc1Cl,97%,0.92,89%,
CCOC(=O)C1=C(C)NC(C)=C(C(=O)OCC)C1c1cc2cccc(C)c2nc1Cl,,,,inhibition at 1 µM [4]: 12%
CCOC(=O)C1=C(C)N=C(C)/C(=C(/O)OCC)C1c1cccnc1 (stereo not drawn),25%,0.56,,inhibition [2]: 14%
COC(=O)C1=C(C)NC(C)=C(C(=O)OCCOCc2ccccc2)C1c1cccc([N+](=O)[O-])c1 (stereo not drawn),,,,IC50 [9]: 0.009 µM; IC50 [10]: 0.012 µM
